Data as given in ChEMBL document CHEMBL3407438, “Discovery of potent, orally bioavailable, small-molecule inhibitors of WNT signaling from a cell-based pathway screen” (J Med Chem, 2015).
In brackets after ≈: the same amount, converted by molar mass.

Assays:
[1] = Drug metabolism in human liver microsome at 10 uM after 30 mins by LC-MS analysis; assay type: ADME; conditions: liver microsomes, read-out: Drug metabolism
[2] = Drug metabolism in mouse liver microsome at 10 uM after 30 mins by LC-MS analysis; assay type: ADME; conditions: liver microsomes, read-out: Drug metabolism
cells = assay type: cell-based; conditions: Homo sapiens, 7dF3
Liver microsome = experiment: Intrinsic clearance in rat liver microsome at 1 uM preincubated for 5 mins by LC-MS analysis; assay type: ADME; conditions: microsomes
[3] = Aqueous solubility of the compound; assay type: physicochemical; conditions: buffer
[4] = Apparent permeability in human Caco2 cells after 2 hrs by LC-MS/MS analysis; assay type: ADME, cell-based, Caco-2; conditions: Caco-2
[5] = Inhibition of WNT signaling in human T-Rex HEK293 Tet-O cells harboring constitutively active deltaN-LRP6 after 4 days by luciferase reporter assay; assay type: cell-based; conditions: HEK293, 96 h
How it was run: (§1)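 HEK293 T-Rex Tet-O cells stably carrying TCF-firefly luciferase-IRES-GFP reporter plus Tet-inducible cDNA (ΔN-LRP6, Dvl2, Axin-GID, ΔN-β-catenin or VP16-TCF4) introduced by FLP-FRT recombination; seeded from frozen at 40 000/well; day 3 compound added, eight concentrations 30 μM to 14 nM (final), with doxycycline hyclate; day 4 cells lysed, firefly luciferase luminescence read.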

[6] = Inhibition of WNT signaling in human T-Rex HEK293 Tet-O cells harboring Dvl2 after 4 days by luciferase reporter assay; assay type: cell-based; conditions: HEK293, 96 h; how it was run: as §1
[7] = Inhibition of WNT signaling in human T-Rex HEK293 Tet-O cells harboring dominant negative form of Axin GSK3beta-interacting domain after 4 days by luciferase reporter assay; assay type: cell-based; conditions: HEK293, 96 h; how it was run: as §1
[8] = Inhibition of WNT signaling in human T-Rex HEK293 Tet-O cells harboring degradation resistant form of beta-catenin after 4 days by luciferase reporter assay; assay type: cell-based; conditions: HEK293, 96 h; how it was run: as §1
[9] = Inhibition of WNT signaling in human T-Rex HEK293 Tet-O cells harboring constitutively active VP16-TCF in absence of beta-catenin after 4 days by luciferase reporter assay; assay type: cell-based; conditions: HEK293, 96 h; how it was run: as §1

SMILES	metabolised at 0.5 h, 10 µM [1]	metabolised at 0.5 h, 10 µM [2]	IC50 (cells)	other results
Cc1cncc(-c2ccc(N3CCOCC3)cc2)c1N1CCC2(CCNC2=O)CC1	5%	26%	113 nM	
CS(=O)(=O)c1ccc(-c2cncc(Cl)c2N2CCC(C(N)=O)CC2)cc1	0%	29%	1670 nM	
CC1(C(N)=O)CCN(c2c(Cl)cncc2-c2ccc(N3CCOCC3)cc2)CC1	21%	20%	87 nM	
Clc1cncc(Cl)c1N1CCCCC1			> 30000 nM	
NC(=O)C1CCN(c2c(Cl)cncc2-c2ccc(N3CCOCC3)cc2)CC1	19%	21%	42 nM	
O=C1NCCC12CCN(c1c(Cl)cncc1-c1ccc(-c3ccncc3)cc1)CC2				CLint (Liver microsome): 99 µL/min/mg
Cn1ncc2cc(-c3cncc(Cl)c3N3CCC4(CCNC4=O)CC3)ccc21				CLint (Liver microsome): 66 µL/min/mg
O=C1NCCC12CCN(c1c(Cl)cncc1-c1ccc(-c3cnoc3)cc1)CC2				CLint (Liver microsome): 136 µL/min/mg
O=C1CC2(CCN(c3c(Cl)cncc3-c3ccc(N4CCOCC4)cc3)CC2)CN1			746 nM	
NC(=O)C1CCN(c2c(Cl)cccc2Cl)CC1			27900 nM	
NC(=O)C1CCN(c2c(Cl)cncc2-c2cccc(N3CCOCC3)c2)CC1	39%	38%	309 nM	
O=C1NCCC12CCN(c1c(Cl)cncc1-c1ccc(N3CCOCC3)cc1)C2 (racemic)		42%	55 nM	
NC(=O)C1CCN(c2ccncc2Cl)CC1	8%		23000 nM	
NC(=O)C1CCN(c2ccncc2-c2ccccc2)CC1	4%	23%	3260 nM	
O=C1CC2(CCN(c3c(Cl)cncc3-c3ccc(N4CCOCC4)cc3)CC2)C(=O)N1	24%	25%	6 nM	solubility [3]: 3 µg/mL (≈ 6.8 µM)
CC(C)c1cncc(-c2ccc(N3CCOCC3)cc2)c1N1CCC2(CCNC2=O)CC1	38%	17%	78 nM	
O=C1NCCC12CCN(c1c(Cl)cncc1-c1ccc(C3CCOCC3)cc1)CC2				CLint (Liver microsome): 111 µL/min/mg
O=C1NCCC12CCN(c1c(Cl)cncc1-c1ccc3cnccc3c1)CC2				Papp at 2 h [4]: 24 ×10⁻⁶ cm/s
O=C1NCCC12CCN(c1c(-c3ccccc3)cncc1-c1ccc(N3CCOCC3)cc1)CC2			> 30000 nM	
CN(C)c1ccc(-c2cncc(Cl)c2N2CCC(C(N)=O)CC2)cc1			123 nM	
Cn1cc(-c2cncc(-c3ccc(N4CCOCC4)cc3)c2N2CCC3(CCNC3=O)CC2)cn1			1200 nM	
Cn1cc(-c2ccc(-c3cncc(Cl)c3N3CCC4(CCNC4=O)C3)cc2)cn1 (stereo in doubt; 79)				CLint (Liver microsome): 298 µL/min/mg
O=C(Nc1ccccc1)C1CCN(c2c(Cl)cncc2Cl)CC1			> 30000 nM	
CN1CCN(c2ccc(-c3cncc(Cl)c3N3CCC4(CCNC4=O)CC3)cc2)CC1				CLint (Liver microsome): 10 µL/min/mg

SMILES	metabolised at 0.5 h, 10 µM [1]	metabolised at 0.5 h, 10 µM [2]	IC50 (cells)	other results
COc1ccc(-c2cncc(Cl)c2N2CCC(C(N)=O)CC2)cc1	30%	84%	37 nM	IC50 [5]: 20 nM; IC50 [6]: 20 nM; IC50 [7]: 24 nM; IC50 [8]: 70 nM; IC50 [9]: 230 nM
NC(=O)C1CCN(c2c(Cl)cncc2-c2cn[nH]c2)CC1	6%	88%	1700 nM	
CN(C)C(=O)C1CCN(c2c(Cl)cncc2Cl)CC1	22%	99%	26000 nM	
Cn1cc(-c2ccc(-c3cncc(Cl)c3N3CCC4(CCNC4=O)C3)cc2)cn1 (single isomer, unassigned; enantiomer 2)				CLint (Liver microsome): 124 µL/min/mg
NC(=O)C1CCN(c2c(Cl)cncc2-c2ccccc2)CC1	6%	56%	88 nM	
Cn1ccc(-c2ccc(-c3cncc(Cl)c3N3CCC4(CCNC4=O)CC3)cc2)n1				CLint (Liver microsome): 97 µL/min/mg
O=C1NCCC12CCN(c1c(Cl)cncc1-c1ccc(N3CCCCC3)cc1)CC2				CLint (Liver microsome): 225 µL/min/mg
NC(=O)C1CCN(c2c(Br)cncc2Br)CC1	13%	35%	360 nM	
O=C(C1CCN(c2c(Cl)cncc2Cl)CC1)N1CCOCC1			44600 nM	
NC(=O)C1CCN(c2ccncc2)CC1			> 30000 nM	
O=C1NCCC12CCN(c1c(-c3ccc(N4CCOCC4)cc3)cncc1C1CC1)CC2			1000 nM	
NCC1CCN(c2c(Cl)cncc2Cl)CC1			10000 nM	
O=C1NCCC12CCCN(c1c(Cl)cncc1-c1ccc(N3CCOCC3)cc1)C2 (racemic)			5700 nM	
CN1CCC2(CCN(c3c(Cl)cncc3-c3ccc(N4CCOCC4)cc3)CC2)C1=O			715 nM	
N#CC1CCN(c2c(Cl)cncc2-c2ccc(N3CCOCC3)cc2)CC1		78%	70 nM	
Cn1cc(-c2cncc(Cl)c2N2CCC(C(N)=O)CC2)cn1	4%	27%	778 nM	
C=C(C)c1cncc(-c2ccc(N3CCOCC3)cc2)c1N1CCC2(CCNC2=O)CC1		39%	12 nM	
COCCNC(=O)C1CCN(c2c(Cl)cncc2Cl)CC1			> 30000 nM	
CNC(=O)C1CCN(c2c(Cl)cncc2Cl)CC1	13%	57%	12500 nM	
NC(=O)C1CCN(c2c(Cl)cncc2-c2ccncc2)CC1	5%	40%	728 nM	
NC(=O)C1CCN(c2c(Cl)cncc2-c2cccnc2)CC1	6%	37%	1100 nM	
NC(=O)C1CCN(c2c(Cl)cncc2-c2ccc(F)cc2)CC1		52%	87 nM	
Cn1cc(-c2ccc(-c3cncc(Cl)c3N3CCC4(CCNC4=O)C3)cc2)cn1 (racemic)				CLint (Liver microsome): 213 µL/min/mg
NC(=O)C1CCN(c2c(Cl)cncc2-c2cccs2)CC1	27%	97%	40 nM	
